Measurements as given in PubChem BioAssay AID552 (SRMLSC, 2006).
Screen size: about 20,000 compounds; about 10 (0.05%) were called active. No stated cut-off is given here; in the data, active means inhibition above about 40%; inactive means the rest. The entries come from a sample that favours actives as a whole.

Assay: antibacterial activity on E. coli BW25113 – strain BW25113 wild type, absorbance readout, primary screen (AID 552);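 further: bacteria exposed to compound for 20 hours at 37 °C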
Conditions: E. coli BW25113 growth inhibition, OD600; at 10 µM; hits give high values
In short: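 System: bacterial strain in a whole-cell growth screen; medium: LB broth with 50 µg/mL kanamycin; detection: absorbance at 615 nm; schedule: 20 h exposure, 37 °C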

inhibition, inactive:
CCOC(=O)c1cnc2sccn2c1=O -15.3%
CCCCn1c(CN2CCN(CCO)CC2)nc2ccccc21 -3.29%
CC(C)n1c(NCc2c[nH]c3ccccc23)nc2ccccc21 18.1%
CC1(C)CC(=O)C=C(NCc2ccncc2)C1 -1.29%
COC(=O)c1ccc(Oc2nc(NC(C)C)nc(SC)n2)cc1 -19.1%
COc1ccc(NC(=O)CCNC(=O)Cn2ccc3ccccc3c2=O)c(OC)c1 -0.805%
CC(=O)N1C(=O)C2(Nc3ccccc3N2)c2ccccc21 7.24%
Cc1cc(Cl)ccc1N1C(=O)CC(SCCC(=O)O)C1=O (stereo unspecified) 0.27%
COc1ccc(CC(NC(C)=O)C(=O)NC2CCN(C(=O)Nc3ccc(C#N)cc3)CC2)cc1OC (stereo unspecified) -1.03%
Cn1nnnc1SCC(=O)N1CCN(C(c2ccccc2)c2ccccc2)CC1 4.16%
Cc1cc(=O)n(C)c(=O)n1CCCNc1ccccc1 8.62%
CC(=NCc1ccc2c(c1)OCO2)C1=C(O)c2ccccc2C1=O 5.88%
COc1ccc(OC)c(C(=O)c2ccc(C(=O)O)cc2)c1 -4.3%
CCc1ccc(CCC(=O)Nc2ccc(S(N)(=O)=O)cc2)o1 -21.2%
Cc1ccc(S(=O)(=O)NCc2nc3ccccc3c(=O)n2N)cc1 -21.5%
CC(C)C[C@H](NC(=O)[C@@H]1O[C@H]1C(=O)O)C(=O)NCCCCN=C(N)N -3.4%
CCc1nnc(NC(=O)C2CCCN2S(=O)(=O)c2ccccc2)s1 (stereo unspecified) -21%
O=C(c1ccccc1-c1ccccc1)N1CCOCC1 -14.8%
CCOc1ccc(-c2nnn(CC(=O)N3CCN(c4ccc(F)cc4)CC3)n2)cc1OCC -5.75%
O=C(Nc1nn(Cc2ccccc2F)cc1Br)c1cccs1 -14.1%
CCOC(=O)c1cc(NC(=O)c2cccnc2)cc(C(=O)OCC)c1 -7.79%
CCOC(=O)N1CCC(O)(c2cc(C)c(C)cc2C)CC1 2.31%
Cc1cc(C)nc(NC2=NCC(=O)N2c2ccc(Cl)cc2)n1 1.06%
COc1cc(NS(=O)(=O)c2ccccc2)ccc1-n1nc(C)cc1C -15.6%
Cc1ccc(C)c(S(=O)(=O)N2CC(=O)Nc3ccccc32)c1 -14.8%
C/C(N)=C(\C#N)C(=O)NCCc1ccccn1 -3.41%
Cc1cc(C)nc(NC(=O)C(C)N2C(=O)c3ccccc3C2=O)n1 (stereo unspecified) -17.9%
CCOC(=O)N1CCN(CC(=O)c2c(C)[nH]c3ccccc23)CC1 8.75%
COc1ccccc1-c1nc(C(F)(F)F)c(OC)o1 -5.84%
NC(=O)CSc1oc(-c2cccs2)nc1S(=O)(=O)c1ccccc1 -19.6%
Cc1nonc1NC(=O)c1ccccc1Br -2.2%
CC(c1nnc(SCC(=O)Nc2sccc2C#N)n1-c1ccc(Cl)cc1)N(C)C (stereo unspecified) -3.98%
CC1=C(C(=O)Nc2ccccc2)C(c2cccs2)C(C#N)=C(SCC#N)N1 (stereo unspecified) 7.71%
N#CC1=C(N)C(C#N)(C#N)[C@H](c2ccsc2)[C@H]2COCC=C12 -0.035%
CCOC(=O)c1cc(NC(=O)SCC(=O)O)c(C)nc1C -3.26%
COC(=O)c1ccc(Oc2nc(Nc3ccc(F)cc3)nc(N3CCCC3)n2)cc1 -16.9%
Cc1ccc(C(=O)NCC2CCCO2)o1 (stereo unspecified) -6.23%
COC(=O)C(C)N(C#N)c1nc(C)nc(C)n1 (stereo unspecified) -24.9%
O=C(NCCc1ccccn1)c1ccc(COc2ccccc2)o1 15%
CC(C)NS(=O)(=O)c1ccc(OCC(=O)Nc2ccc3c(c2)OCCO3)cc1 -17.1%
CCc1cc(Br)ccc1NC(=O)C1CCCO1 (stereo unspecified) -16.5%
Cc1ccc(S(=O)(=O)N(C)CC(=O)NC2CCCC2)cc1 -2.1%
Cc1ccc(NC2=NC(c3ccccc3)n3c(nc(C)cc3=O)N2)cc1 (stereo unspecified) -1.73%
O=C1C2(c3ccccc3)CN(CCCO)CC1(c1ccccc1)CN(CCCO)C2 -16.6%
Cc1cc(C(=O)NCCCc2ccccc2)no1 -3.97%
Cc1ccc(C(=O)N2CCCCCC2)cc1Br -8.59%
COCCn1c(-c2ccc(OC)c(OC)c2)nc2ccccc21 -1.61%
O=C(CS(=O)(=O)c1cn(Cc2ccc(Cl)cc2)c2ccccc12)N1CCOCC1 -0.05%
O=C(Cn1nnc(-c2ccc(CN3CCOCC3)cc2)n1)NC1CCCCC1 -1.75%
COc1ccc(CSc2nc(N3CCOCC3)c3c(c2C#N)CC(C)(C)OC3)cc1 -19.4%
Cc1onc(-c2ccccc2)c1C(=O)N1CCOCC1 16.2%
CCN(Cc1nc2ccccc2c(=O)[nH]1)Cc1cc(=O)oc2cc(C)c(C)cc12 -2.52%
O=C(Cc1nn[nH]n1)NCCC1=CCCCC1 17.3%
Cc1cc(C(F)(F)F)nn1CC(=O)N1CCCC1 3.35%
COc1cc(-c2nc(S(=O)(=O)c3ccc(Cl)cc3)c(N(C)C)o2)cc(OC)c1OC -0.36%
O=C(C1CCCO1)N(Cc1ccccc1)c1ccccc1 (stereo unspecified) -16.8%
Cc1noc(C)c1C(=O)NC(C)c1ccc2c(c1)OCO2 (stereo unspecified) -22.5%
COc1cc(C2C(C#N)=C(C)NC3=C2C(=O)CC(C)(C)C3)ccc1O (stereo unspecified) 5.23%
COc1ccc2c(CC(=O)Nc3nnc(C4CC4)s3)coc2c1 -3.61%
O=C(Nc1ccccc1)N(Cc1cccnc1)Cc1ccco1 -3.67%
CCn1cc(NC(=O)Nc2ccc(OC)c(OC)c2)c(C(N)=O)n1 -17.1%
COc1ccc(OC)c(S(=O)(=O)Nc2ccccc2F)c1 -13.8%
O=C(COc1ccc(F)cc1)N(CC1=CCS(=O)(=O)C1)c1ccccc1 -20.6%
CC1CC(C)CN(CC(=O)Nc2ccc(S(N)(=O)=O)cc2)C1 (stereo unspecified) 0.613%
CC(C)c1ccc(N2CC(C(=O)Nc3nccs3)CC2=O)cc1 (stereo unspecified) 2.9%
CC(C)(C)C(=O)CCN1C(=O)C2(OCCO2)c2ccccc21 11.1%
COC(=O)C1=C(C)Nc2ncnn2C1c1ccco1 (stereo unspecified) -13.1%
CCN1CCN(C(=O)CN(C)S(=O)(=O)c2ccc(OC)cc2)CC1 -16.9%
CSc1cccc(NC(=O)CSc2ccccc2)c1 -12.8%
O=S(=O)(N1CCOCC1)N1CCN(c2ccccc2F)CC1 -11.7%
COc1ccc(S(=O)(=O)N2CCCC2)c(C)c1C -7.21%
O=C(CSc1nc(-c2ccco2)cc(C(F)(F)F)n1)N1CCc2ccccc2C1 -19.6%
CC(=O)NCCc1ccc(S(=O)(=O)N(C)C2CCS(=O)(=O)C2)cc1 (stereo unspecified) -15.7%
Cc1noc(C)c1CSc1nc2cc(S(=O)(=O)N3CCOCC3)ccc2o1 -3.26%
COc1ccc(C(=O)Nc2cccnc2)cc1C(=O)Nc1cccnc1 1.96%
CCOC(=O)COc1ccc(Cl)cc1C1NC(=O)NC(C)=C1C(C)=O (stereo unspecified) -10.9%
